Experimental data: ChEMBL document CHEMBL4118104, “Design, Synthesis, and Evaluation of Orally Bioavailable Quinoline-Indole Derivatives as Innovative Multitarget-Directed Ligands: Promotion of Cell Proliferation in the Adult Murine Hippocampus for the Treatment of Alzheimer's Disease” (J Med Chem, 2018)
Active and inactive are the calls of the source. The calls are words filed in the database; no cut-off is given here.

What was measured:
[1] = Permeability of compound at 100 ug/ml after 10 hrs by PAMPA assay; format: ADME; conditions: read-out: permeability
[2] = tested on: PC-12; assay: Cytotoxicity against rat undifferentiated PC12 cells at 0.5 to 50 uM after 72 hrs by MTT assay; format: cell-based; conditions: pc-12, 72 h
[3] = Metabolic stability in Sprague-Dawley rat liver microsomes assessed as metabolic rate constant at 100 uM up to 180 mins by HPLC-UV analysis; conditions: 3 h
[4] = tested on: Mus musculus; assay: Induction of cell proliferation in C57BL/6 mouse hippocampal neurons in CA1 region assessed as BrdU-incorporation at 30 mg/kg, po administered via gavage for 7 days by immunohistochemical analysis (reference value: 2.3%); format: functional
In short: (§1)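 C57BL/6 mice, 12 weeks old, n = 6, individually housed beforehand without wheels. Compound gavaged 30 mg/kg/day for 7 days with daily IP BrdU 50 mg/kg; BrdU+ cells counted by immunohistochemistry per hippocampal volume; two-way ANOVA.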

[5] = tested on: Mus musculus; assay: Toxicity in C57BL/6 mouse assessed as macroscopic abnormalities of liver at 677 to 2000 mg/kg, ig after 14 consecutive days; format: organism-based; conditions: in vivo, po
[6] = tested on: Mus musculus; assay: Toxicity in C57BL/6 mouse assessed as effect on water intake at 677 to 2000 mg/kg, ig measured continuously during first 4 hrs, intermittently for following 24 hrs and occasionally thereafter for 14 consecutive days; format: organism-based; conditions: in vivo, po
[7] = tested on: Mus musculus; assay: Toxicity in C57BL/6 mouse assessed as abnormal behavior at 677 to 2000 mg/kg, ig measured continuously during first 4 hrs, intermittently for following 24 hrs and occasionally thereafter for 14 consecutive days; format: organism-based; conditions: in vivo, po
In short: (§2)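 Adult C57BL/6 mice, 12 weeks old, given single intragastric doses of 0, 677, 1333 or 2000 mg/kg (n = 6 per dose, 3 male and 3 female). Abnormal behaviour and deaths observed continuously for the first 4 h, intermittently over the next 24 h, then occasionally for 14 days to catch delayed effects.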

[8] = tested on: Mus musculus; assay: Toxicity in C57BL/6 mouse assessed as macroscopic abnormalities of heart at 677 to 2000 mg/kg, ig after 14 consecutive days; format: organism-based; conditions: in vivo, po
[9] = tested on: Mus musculus; assay: Toxicity in C57BL/6 mouse assessed as macroscopic abnormalities of stomach at 677 to 2000 mg/kg, ig after 14 consecutive days; format: organism-based; conditions: in vivo, po
[10] = Half life in Sprague-Dawley rat liver microsomes at 100 uM up to 180 mins by HPLC-UV analysis; conditions: microsomes
[11] = tested on: Mus musculus; assay: Toxicity in C57BL/6 mouse assessed as histological abnormalities of lung at 2000 mg/kg, ig after 14 consecutive days by hematoxylin/eosin dye-based microscopic analysis; format: organism-based; conditions: in vivo, po, 336 h
In short: (§3)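 Adult C57BL/6 mice, 12 weeks old, single intragastric doses of 0, 677, 1333 or 2000 mg/kg (n = 6 per dose, 3 male/3 female); behaviour and mortality observed over 14 days; liver, heart, lung and brain examined by HE staining at 2000 mg/kg.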

[12] = tested on: Mus musculus; assay: Toxicity in C57BL/6 mouse assessed as effect on food intake at 677 to 2000 mg/kg, ig measured continuously during first 4 hrs, intermittently for following 24 hrs and occasionally thereafter for 14 consecutive days; format: organism-based; conditions: in vivo, po
[13] = tested on: Mus musculus; assay: Toxicity in C57BL/6 mouse assessed as effect on body weight at 677 to 2000 mg/kg, ig measured continuously during first 4 hrs, intermittently for following 24 hrs and occasionally thereafter for 14 consecutive days; format: organism-based; conditions: in vivo, po
[14] = tested on: Mus musculus; assay: Toxicity in C57BL/6 mouse assessed as mortality at 677 to 2000 mg/kg, ig measured continuously during first 4 hrs, intermittently for following 24 hrs and occasionally thereafter for 14 consecutive days; format: organism-based; conditions: in vivo, po; in short: as §2
[15] = tested on: Mus musculus; assay: Toxicity in C57BL/6 mouse assessed as histological abnormalities of heart at 2000 mg/kg, ig after 14 consecutive days by hematoxylin/eosin dye-based microscopic analysis; format: organism-based; conditions: in vivo, po; in short: as §3
[16] = tested on: Mus musculus; assay: Induction of cell proliferation in C57BL/6 mouse hippocampal neurons in CA3 region assessed as BrdU-incorporation at 30 mg/kg, po administered via gavage for 7 days by immunohistochemical analysis (reference value: 1.5%); format: functional; in short: as §1
[17] = tested on: Mus musculus; assay: Toxicity in C57BL/6 mouse assessed as histological abnormalities of liver at 2000 mg/kg, ig after 14 consecutive days by hematoxylin/eosin dye-based microscopic analysis; format: organism-based; conditions: in vivo, po, 336 h; in short: as §3
[18] = tested on: Mus musculus; assay: Induction of cell proliferation in C57BL/6 mouse hippocampal neurons in CA2 region assessed as BrdU-incorporation at 0.5 uL/hr, icv for 7 days by immunohistochemical analysis (reference value: 2.4%); format: functional
[19] = tested on: Mus musculus; assay: Toxicity in C57BL/6 mouse assessed as macroscopic abnormalities of intestine at 677 to 2000 mg/kg, ig after 14 consecutive days; format: organism-based; conditions: in vivo, po
[20] = tested on: Mus musculus; assay: Induction of cell proliferation in C57BL/6 mouse hippocampal neurons in DG region assessed as BrdU-incorporation at 30 mg/kg, po administered via gavage for 7 days by immunohistochemical analysis (reference value: 2.2%); format: functional; in short: as §1
[21] = tested on: Mus musculus; assay: Toxicity in C57BL/6 mouse assessed as macroscopic abnormalities of lung at 677 to 2000 mg/kg, ig after 14 consecutive days; format: organism-based; conditions: in vivo, po, 336 h
[22] = tested on: Mus musculus; assay: Toxicity in C57BL/6 mouse assessed as macroscopic abnormalities of spleen at 677 to 2000 mg/kg, ig after 14 consecutive days; format: organism-based; conditions: in vivo, po
[23] = tested on: Mus musculus; assay: Induction of cell proliferation in C57BL/6 mouse hippocampal neurons in CA3 region assessed as BrdU-incorporation at 0.5 uL/hr, icv for 7 days by immunohistochemical analysis (reference value: 1.4%); format: functional
[24] = tested on: Mus musculus; assay: Induction of cell proliferation in C57BL/6 mouse hippocampal neurons in DG region assessed as BrdU-incorporation at 0.5 uL/hr, icv for 7 days by immunohistochemical analysis (reference value: 7.8%); format: functional
[25] = tested on: Mus musculus; assay: Toxicity in C57BL/6 mouse assessed as histological abnormalities of brain at 2000 mg/kg, ig after 14 consecutive days by hematoxylin/eosin dye-based microscopic analysis; format: organism-based; conditions: in vivo, po, 336 h; in short: as §3
[26] = tested on: Mus musculus; assay: Induction of cell proliferation in C57BL/6 mouse hippocampal neurons in CA2 region assessed as BrdU-incorporation at 30 mg/kg, po administered via gavage for 7 days by immunohistochemical analysis (reference value: 2.4%); format: functional; in short: as §1
[27] = tested on: Mus musculus; assay: Induction of cell proliferation in C57BL/6 mouse hippocampal neurons in CA1 region assessed as BrdU-incorporation at 0.5 uL/hr, icv for 7 days by immunohistochemical analysis (reference value: 3.2%); format: functional
[28] = tested on: Mus musculus; assay: Toxicity in C57BL/6 mouse assessed as macroscopic abnormalities of kidney at 677 to 2000 mg/kg, ig after 14 consecutive days; format: organism-based; conditions: in vivo, po
[29] = tested on: PC-12; assay: Induction of rat PC12 cell proliferation at 0.5 to 50 uM after 72 hrs by microscopic analysis; format: functional, cell-based
In short: (§4)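 Undifferentiated PC12 cells cultured 72 h with compound at 0.5–50 µM (images at 10 µM) or with NGF 50 ng/ml, then examined under a digital microscope.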

[30] = tested on: PC-12; assay: Induction of rat PC12 cell proliferation at 10 uM after 72 hrs by microscopic analysis; format: functional, cell-based; in short: as §4
[31] = tested on: SH-SY5Y; assay: Neuroprotective activity against t-BuOOH-induced oxidative stress in human SH-SY5Y cells assessed as inhibition ROS accumulation pre-incubated for 24 hrs before t-BuOOH challnge for 30 mins by DCFH-DA probe based fluorescence assay; format: functional, cell-based
In short: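 SH-SY5Y cells; test agents at 1–0.01 µM, oxidative stress induced by tert-butyl hydroperoxide; intracellular ROS read by DCFH-DA fluorescence; at least three independent experiments in sextuplicate; EC50 derived.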

COc1cc2cc(-c3ccc4cccc(O)c4n3)[nH]c2cc1OC
Papp at 10 h, 100 ug/ml [1]: 5.2 ×10⁻⁶ cm/s

Oc1ccc(-c2cc3ccccc3[nH]2)c2cccnc12
Activity [2]: Toxic
Papp at 10 h, 100 ug/ml [1]: 12.8 ×10⁻⁶ cm/s

Cl.Oc1cccc2ccc(-c3cc4ccc5c(c4[nH]3)OCO5)nc12
K [3]: 0.01183 min⁻¹
Activity [4]: 8%
Activity [5]: Non-Toxic
Activity [6]: Non-Toxic
Activity [7]: Non-Toxic
Activity [8]: Non-Toxic
Activity [9]: Non-Toxic
half-life at 3 h, 100 µM [10]: 58.6 min
Activity [11]: Non-Toxic
Activity [12]: Non-Toxic
Activity [13]: Non-Toxic
Activity [14]: Non-Toxic
Activity [15]: Non-Toxic
Activity [16]: 3.9%
Activity [17]: Non-Toxic
Activity [18]: 56.1%
Activity [19]: Non-Toxic
Activity [20]: 7.6%
Activity [21]: Non-Toxic
Activity [22]: Non-Toxic
Activity [23]: 49.3%
Activity [24]: 43.6%
Activity [25]: Non-Toxic
Activity [26]: 7.5%
Activity [27]: 61.9%
Activity [28]: Non-Toxic

Oc1c(Cl)cc(Cl)c2ccc(-c3cc4cc(Cl)ccc4[nH]3)nc12
Activity [29]: Active
Activity [30]: Active

C[C@]12CC[C@H]3[C@@H](CCC4=CC(=O)CC[C@@]43C)[C@@H]1CC[C@@H]2O [TESTOSTERONE]
K [3]: 0.3132 min⁻¹

Oc1ccc2[nH]c(-c3ccc4cccc(O)c4n3)cc2c1
Activity [2]: Toxic
Papp at 10 h, 100 ug/ml [1]: 14.8 ×10⁻⁶ cm/s

CN(C)CCCN1c2ccccc2Sc2ccc(Cl)cc21 [CHLORPROMAZINE]
Papp at 10 h, 100 ug/ml [1]: 5.9 ×10⁻⁶ cm/s

Oc1c(Cl)cc(Cl)c2ccc(-c3cc4ccccc4[nH]3)nc12
Activity [29]: inactive
Papp at 10 h, 100 ug/ml [1]: 6.6 ×10⁻⁶ cm/s

Oc1ccc2[nH]c(-c3ccc4c(Cl)cc(Cl)c(O)c4n3)cc2c1
Activity [2]: Non-Toxic
EC50 [31]: 100 nM
Papp at 10 h, 100 ug/ml [1]: 10.2 ×10⁻⁶ cm/s

Oc1cccc2ccc(-c3cc4cc(Cl)ccc4[nH]3)nc12
Activity [2]: Toxic
Papp at 10 h, 100 ug/ml [1]: 9.8 ×10⁻⁶ cm/s

Oc1ccc2[nH]c(-c3cc(Cl)c(O)c4ncccc34)cc2c1
Activity [2]: Toxic
Papp at 10 h, 100 ug/ml [1]: 6.8 ×10⁻⁶ cm/s

Oc1cccc2ccc(-c3cc4cc(F)ccc4[nH]3)nc12
Papp at 10 h, 100 ug/ml [1]: 10.6 ×10⁻⁶ cm/s
